Legend:
Format in all cases: functional
Mus musculus [1] = assay: Percent increase in life span at dose 10 mg/kg/day in 10 mice implanted with P388 leukemia cell line
Outline: (§1)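 Female DBA2 mice inoculated iv on day 0 with 10^4 P388 cells; single iv treatment on day 1 with drug as sulfate salt in physiological saline. Survival followed; %ILS from all deaths and survivors as (T/C × 100) − 100, maximal MST 30 days; survivors counted on days 30 and 60. Most experiments confirmed three times.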

Mus musculus [2] = assay: Percent increase in life span at dose 7.5 mg/kg/day in 10 mice implanted with P388 leukemia cell line
Mus musculus [3] = assay: Percent increase in life span at dose 5 mg/kg/day in 10 mice implanted with P388 leukemia cell line; outline: as §1
Mus musculus [4] = assay: Number of survivors on 60th day at dose 5 mg/kg/day in 10 mice implanted with P388 leukemia cell line; 0/10
Mus musculus [5] = assay: Number of survivors on 30th day at dose 5 mg/kg/day in 10 mice implanted with P388 leukemia cell line; 0/10
Mus musculus [6] = assay: Number of survivors on 60th day at dose 10 mg/kg/day in 10 mice implanted with P388 leukemia cell line; 0/10
Mus musculus [7] = assay: Number of survivors on 30th day at dose 10 mg/kg/day in 10 mice implanted with P388 leukemia cell line; 0/10
Mus musculus [8] = assay: Number of survivors on 60th day at dose 7.5 mg/kg/day in 10 mice implanted with P388 leukemia cell line; 0/10
Mus musculus [9] = assay: Number of survivors on 30th day at dose 7.5 mg/kg/day in 10 mice implanted with P388 leukemia cell line; 0/10
Mus musculus [10] = assay: Percent increase in life span of DBA2 mice after inoculation with L1210 leukemia intravenously at a dose of 50 mg/kg per day; settings: route intravenous
Outline: (§2)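 Female DBA2 mice inoculated iv on day 0 with 10^4 L1210 cells; drugs given iv as sulfate salts in physiological saline, mostly once on day 1. %ILS from all deaths and survivors as (T/C × 100) − 100; survivors scored on days 30 and 60.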

Mus musculus [11] = assay: Percent increase in life span at dose 70 mg/kg/day in 10 mice implanted with P388 leukemia cell line; outline: as §1
Mus musculus [12] = assay: Number of survivors of DBA2 mice on 30th day after inoculation with L1210 leukemia cell line intravenously at a dose of 50 mg/kg/day; 0/10; settings: route intravenous
Mus musculus [13] = assay: Percent increase in life span at dose 80 mg/kg/day in 10 mice implanted with P388 leukemia cell line; outline: as §1
Mus musculus [14] = assay: Percent increase in life span at dose 40 mg/kg/day in 10 mice implanted with P388 leukemia cell line; outline: as §1
Mus musculus [15] = assay: Percent increase in life span at dose 55 mg/kg/day in 10 mice implanted with P388 leukemia cell line; outline: as §1
Mus musculus [16] = assay: Number of survivors on 60th day at dose mg/kg/day in 10 mice implanted with P388 leukemia cell line; 1/10
Mus musculus [17] = assay: Number of survivors on 60th day at dose mg/kg/day in 10 mice implanted with P388 leukemia cell line; 2/10
Mus musculus [18] = assay: Percent increase in life span at dose 60 mg/kg/day in 10 mice implanted with P388 leukemia cell line; outline: as §1
Mus musculus [19] = assay: Number of survivors on 30th day at dose 40 mg/kg/day in 10 mice implanted with P388 leukemia cell line; 1/10
Mus musculus [20] = assay: Number of survivors on 60th day at dose mg/kg/day in 10 mice implanted with P388 leukemia cell line; 7/10
Mus musculus [21] = assay: Number of survivors on 60th day at dose mg/kg/day in 10 mice implanted with P388 leukemia cell line; 5/10
Mus musculus [22] = assay: Number of survivors on 30th day at dose 50 mg/kg/day in 10 mice implanted with P388 leukemia cell line; 2/10
Mus musculus [23] = assay: Number of survivors on 30th day at dose 55 mg/kg/day in 10 mice implanted with P388 leukemia cell line; 7/10
Mus musculus [24] = assay: Number of survivors of DBA2 mice on 60th day after inoculation with L1210 leukemia cell line intravenously at a dose of 50 mg/kg/day; 0/10; settings: route intravenous
Mus musculus [25] = assay: Number of survivors on 30th day at dose 70 mg/kg/day in 10 mice implanted with P388 leukemia cell line; 5/10
Mus musculus [26] = assay: Number of survivors on 30th day at dose 80 mg/kg/day in 10 mice implanted with P388 leukemia cell line; 7/10
Mus musculus [27] = assay: Number of survivors on 30th day at dose 60 mg/kg/day in 10 mice implanted with P388 leukemia cell line; 5/10
Mus musculus [28] = assay: Percent increase in life span at dose 50 mg/kg/day in 10 mice implanted with P388 leukemia cell line; outline: as §1
Mus musculus [29] = assay: Number of survivors on 60th day at dose mg/kg/day in 10 mice implanted with P388 leukemia cell line; 4/10
Mus musculus [30] = assay: Number of survivors on 60th day at dose 12.5 mg/kg/day in 10 mice implanted with P388 leukemia cell line
Mus musculus [31] = assay: Number of survivors on 60th day at dose 15 mg/kg/day in 10 mice implanted with P388 leukemia cell line
Mus musculus [32] = assay: Number of survivors on 60th day at dose 25 mg/kg/day in 10 mice implanted with P388 leukemia cell line
Mus musculus [33] = assay: Percent increase in life span at dose 12.5 mg/kg/day in 10 mice implanted with P388 leukemia cell line; outline: as §1
Mus musculus [34] = assay: Percent increase in life span at dose 15 mg/kg/day in 10 mice implanted with P388 leukemia cell line; outline: as §1
Mus musculus [35] = assay: Percent increase in life span at dose 25 mg/kg/day in 10 mice implanted with P388 leukemia cell line
Mus musculus [36] = assay: Percent increase in life span of DBA2 mice after inoculation with L1210 leukemia intravenously at a dose of 12.5 mg/kg per day; settings: route intravenous; outline: as §2
Mus musculus [37] = assay: Number of survivors on 60th day at dose 5 mg/kg/day in 10 mice implanted with P388 leukemia cell line
Mus musculus [38] = assay: Number of survivors on 30th day at dose 25 mg/kg/day in 10 mice implanted with P388 leukemia cell line
Mus musculus [39] = assay: Number of survivors of DBA2 mice on 60th day after inoculation with L1210 leukemia cell line intravenously at a dose of 12.5 mg/kg/day; 0/10; settings: route intravenous
Mus musculus [40] = assay: Number of survivors of DBA2 mice on 30th day after inoculation with L1210 leukemia cell line intravenously at a dose of 12.5 mg/kg/day; 0/10; settings: route intravenous
Mus musculus [41] = assay: Number of survivors on 30th day at dose 5 mg/kg/day in 10 mice implanted with P388 leukemia cell line
Mus musculus [42] = assay: Number of survivors on 60th day at dose 10 mg/kg/day in 10 mice implanted with P388 leukemia cell line
Mus musculus [43] = assay: Number of survivors on 30th day at dose 12.5 mg/kg/day in 10 mice implanted with P388 leukemia cell line
Mus musculus [44] = assay: Number of survivors on 30th day at dose 10 mg/kg/day in 10 mice implanted with P388 leukemia cell line
Mus musculus [45] = assay: Number of survivors on 30th day at dose 15 mg/kg/day in 10 mice implanted with P388 leukemia cell line

## CCOC(=O)[C@H](CO)NC(=O)[C@@]1(O)[C@H](O)[C@]2(CC)C=CCN3CC[C@@]4(c5cc([C@@]6(C(=O)OC)C[C@H]7C[N@](CCc8c6[nH]c6ccccc86)C[C@](O)(CC)C7)c(OC)cc5N(C)[C@@]14C)[C@@H]32
Mus musculus [1]
  ILS at 10 mg/kg/day: 32%
Mus musculus [2]
  ILS at 7.5 mg/kg/day: 26%
Mus musculus [3]
  ILS at 5 mg/kg/day: 16%
Mus musculus [4]
  Survivors: 0
Mus musculus [5]
  Survivors: 0
Mus musculus [6]
  Survivors: 0
Mus musculus [7]
  Survivors: 0
Mus musculus [8]
  Survivors: 0
Mus musculus [9]
  Survivors: 0

## CCCCOC(=O)[C@H](Cc1c[nH]c2ccccc12)NC(=O)[C@@]1(O)[C@H](O)[C@]2(CC)C=CCN3CC[C@@]4(c5cc([C@@]6(C(=O)OC)C[C@H]7C[N@](CCc8c6[nH]c6ccccc86)C[C@](O)(CC)C7)c(OC)cc5N(C)[C@@]14C)[C@@H]32
Mus musculus [10]
  ILS at 50 mg/kg/day: 44%
Mus musculus [11]
  ILS at 70 mg/kg/day: 52%
Mus musculus [12]
  Survivors: 0
Mus musculus [13]
  ILS at 80 mg/kg/day: > 216%
Mus musculus [14]
  ILS at 40 mg/kg/day: 63%
Mus musculus [15]
  ILS at 55 mg/kg/day: > 163%
Mus musculus [16]
  Survivors: 1
Mus musculus [17]
  Survivors: 2
Mus musculus [18]
  ILS at 60 mg/kg/day: 140%
Mus musculus [19]
  Survivors: 1
Mus musculus [20]
  Survivors: 7
Mus musculus [21]
  Survivors: 5
Mus musculus [22]
  Survivors: 2
Mus musculus [23]
  Survivors: 7
Mus musculus [24]
  Survivors: 0
Mus musculus [25]
  Survivors: 5
Mus musculus [26]
  Survivors: 7
Mus musculus [27]
  Survivors: 5
Mus musculus [28]
  ILS at 50 mg/kg/day: 31.6%
Mus musculus [29]
  Survivors: 4

## CCOC(=O)[C@H](C)NC(=O)[C@@]1(O)[C@H](O)[C@]2(CC)C=CCN3CC[C@@]4(c5cc([C@@]6(C(=O)OC)C[C@H]7C[N@](CCc8c6[nH]c6ccccc86)C[C@](O)(CC)C7)c(OC)cc5N(C)[C@@]14C)[C@@H]32
Mus musculus [1]
  ILS at 10 mg/kg/day: 36.8%
Mus musculus [30]
  Survivors: 1
Mus musculus [31]
  Survivors: 0
Mus musculus [32]
  Survivors: 1
Mus musculus [33]
  ILS at 12.5 mg/kg/day: 46%
Mus musculus [34]
  ILS at 15 mg/kg/day: 39%
Mus musculus [35]
  ILS at 25 mg/kg/day: 63.8%
Mus musculus [3]
  ILS at 5 mg/kg/day: 27.6%
Mus musculus [36]
  ILS at 12.5 mg/kg/day: 50%
Mus musculus [37]
  Survivors: 0
Mus musculus [38]
  Survivors: 2
Mus musculus [39]
  Survivors: 0
Mus musculus [40]
  Survivors: 0
Mus musculus [41]
  Survivors: 0
Mus musculus [42]
  Survivors: 2
Mus musculus [43]
  Survivors: 1
Mus musculus [44]
  Survivors: 2
Mus musculus [45]
  Survivors: 0

From ChEMBL document CHEMBL1122917, “Vinblastin-23-oyl amino acid derivatives: chemistry, physicochemical data, toxicity, and antitumor activities against P388 and L1210 leukemias” (J Med Chem, 1985)
